MDM2 E3 inh – blocks human Mdm2 ubiquitin ligase activity; cell-based MDM2 ubiquitination luciferase reporter, 2 h; 0 = plate control, 100 = twice control, blank-subtracted; AID 1230; Q00987; signal enhancement, % at 5 µM; hit rate 0.11% among 210,000;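 active = signal enhancement of 30% or more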;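 note: luminescence tracks abundance of the self-degrading MDM2-luciferase fusion protein; higher signal means inhibition of MDM2 E3 ligase activity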
Target sequence (Q00987 whole entry, looked up, the tested form may be a part): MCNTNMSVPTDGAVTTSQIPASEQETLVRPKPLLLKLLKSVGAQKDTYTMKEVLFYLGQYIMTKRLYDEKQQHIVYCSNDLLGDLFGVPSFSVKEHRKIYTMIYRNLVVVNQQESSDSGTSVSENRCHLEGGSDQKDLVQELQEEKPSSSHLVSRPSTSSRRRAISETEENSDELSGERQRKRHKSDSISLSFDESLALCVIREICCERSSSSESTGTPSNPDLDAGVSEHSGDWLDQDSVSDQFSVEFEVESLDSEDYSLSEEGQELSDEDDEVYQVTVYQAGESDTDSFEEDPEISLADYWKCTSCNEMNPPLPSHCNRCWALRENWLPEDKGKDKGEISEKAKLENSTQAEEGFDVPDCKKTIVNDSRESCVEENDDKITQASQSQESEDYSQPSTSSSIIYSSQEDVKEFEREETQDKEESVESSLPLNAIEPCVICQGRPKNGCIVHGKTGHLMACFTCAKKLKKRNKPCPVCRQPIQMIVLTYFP
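Material: Stable MDM2–luciferase fusion reporter cells | Amount: 2000 cells seeded into each well | Dosing: One concentration, 5 µM, with 0.2% DMSO | Incubation: 4 h cell settling then 2 h compound exposure, 37 °C | Measured by: Luciferase luminescence | Read-out basis: % enhancement relative to plate controls after blank subtraction | Benchmarks: Control and blank well means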
Yeast life ext – yeast lifespan extension; inhibition of the nicotinamide effect, % at 10 µM; AID 775; S. cerevisiae growth with nicotinamide, OD615; deaD strain in restrictive glucose medium; hit rate 0.68% among 130,000;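 active = inhibition above a set limit, placed 3 SD over the median of all compounds, cut at about 26% in these data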;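 note: 0% = nicotinamide-treated wells and 100% = cells grown without nicotinamide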
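Test system: DeaD-strain S. cerevisiae / Buffer or medium: restrictive glucose medium / Also added: nicotinamide 1.5 mM / Doses: one concentration, 10 µM, DMSO 0.25% / Schedule: 48 h at 30 °C / Signal: OD615 measurement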
RAM inhibit – inhibitors of the yeast RAM network | S. cerevisiae dse1pr::URA3 reporter, 5-FOA growth OD615, 2 d; analog-sensitive cbk1-as2 kinase mutant strain | inhibition, % at 50 µM | hit rate 1.8% among 190,000 | AID 868;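 active = inhibition above a set limit, 3 SD over mean compound inhibition, cut at about 8.4% in these data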;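 note: 0% = DMSO-only wells with no growth and 100% = 10 µM 1-NA-PP1 full growth; inhibition rescues growth on 5-FOA so higher OD means more RAM inhibition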
BB579 growth dn – chemicals that inhibit yeast BB579 growth in restrictive medium (lifespan-shortening candidates); AID 804; hit rate 0.51% among 140,000; S. cerevisiae BB579 growth, OD615, 48 h; inhibition, % at 10 µM;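 active = inhibition above a set limit, 3 SD over the mean compound inhibition, cut at about 44% in these data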
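controls = amphotericin B 10 µg/mL, positive | assay system = DeaD yeast strain BB579 | schedule = 48 h compound exposure at 30 °C after 4 h preincubation | detection = OD615 turbidity measurement | medium = restrictive CSMM-D medium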
Measles CPE – protection of cells from measles virus; Measles virus-infected cells, CPE protection, absorbance; AID 841; protection (pct of control), % at 4 µM; hit rate 1.5% among 140,000; in the data active = protection mostly above about 24%, no sharp cut-off; inactive = mostly below about 26%
Insulin prom inh – TRM-6 insulin promoter activity inhibition; TRM-6 cells, insulin promoter-eGFP reporter, imaging; reporter expression induced with tamoxifen; inhibition, % at 2 µM; hit rate 0.9% among 130,000; AID 1273;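 active = inhibition above the mean plus 3 SD, with well images judged a real hit on visual review, cut at about 60% in these data, passing the limit was not always enough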
RAM 5-FOA – RAM network inhibition, efflux-deficient strain; shares compounds with RAM inhibit; max inhibition, %; S. cerevisiae efflux-deficient reporter strain, 5-FOA growth OD615, 2 days; AID 1305; 1,200 tested, under 10 active; call rule not given here;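 note: plate controls were vehicle for no effect and reference inhibitor for full effect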
* = called active by the depositor; . = not tested or not shown. A selection: hits, their analogues and other compounds. The true share with any hit is near 4%.

SMILES | MDM2 E3 inh | Yeast life ext | RAM inhibit | BB579 growth dn | Measles CPE | Insulin prom inh | RAM 5-FOA
CCCCNS(=O)(=O)c1ccc(NC(=O)C(Sc2ccccc2)c2ccccc2)cc1 (stereo not drawn) | 2 | 3 | 14* | -19 | 11 | -11 | 1
c1ccc(Cn2nnc3c(N4CCCC4)ncnc32)cc1 | -2 | -14 | 0 | -9 | 22 | -50 | .
N#Cc1cnn(-c2cccc(Cl)c2)c1-n1cccc1 | -9 | . | . | . | . | . | .
O=C(COC(=O)c1ccccc1O)Nc1ccc(S(=O)(=O)N2CCCCC2)cc1 | 6 | . | 2 | . | . | . | .
Cc1cc(C)cc(NC(=O)C(OC(=O)c2sccc2C)c2ccccc2)c1 (stereo not drawn) | -9 | 4 | 1 | -17 | 4 | . | .
O=C(NCc1cn(-c2ccccc2)nc1-c1ccc(F)cc1)c1cccc([N+](=O)[O-])c1 | -8 | 9 | 2 | -14 | 12 | . | .
Cc1[nH]n(-c2ccccc2)c(=O)c1N=Nc1cccc(S(=O)(=O)N2CCOCC2)c1 | -16 | 5 | 4 | -17 | 16 | . | .
CCOC(=O)c1c(-c2cccs2)csc1NC(C)=O | 0 | . | 4 | -34 | 14 | 25 | .
CC(C)C(C(=O)OCC(=O)c1ccccc1)N1C(=O)C2C3C=CC(C3)C2C1=O (stereo not drawn) | -7 | . | 1 | . | . | -58 | .
O=c1c2nnn(-c3ccc(Br)cc3)c2ncn1Cc1ccccn1 | -24 | . | 3 | . | . | . | .
c1ccc(C2Oc3ccccc3C3CC(c4cccs4)=NN32)cc1 (stereo not drawn) | -7 | 3 | 0 | 5 | 26 | . | .
CCOc1ccccc1OCCCOc1ccc(C)cc1Cl | -14 | -23 | 0 | -41 | 8 | 20 | .
COc1ccc(Nc2nc3c(C)cccc3cc2C#N)c(OC)c1 | -13 | 7 | 12* | -36 | 9 | 8 | 5
COc1cccc(-c2csc3nnc(SCC(=O)NCc4cccs4)n23)c1 | -13 | 6 | 17* | -24 | 8 | . | 2
O=C(O)c1ccc(Cl)c(S(=O)(=O)Nc2cccc(C(=O)Nc3cccc(C(F)(F)F)c3)c2)c1 | 1 | . | 12* | . | . | 28 | 3
O=C(COC(=O)CCc1c[nH]c2ccccc12)NC(c1ccccc1)c1ccccc1 | -5 | -5 | 17* | -22 | 13 | 15 | 2
CC(C)NC(=O)CC(c1ccccc1)c1cc(Br)ccc1O (stereo not drawn) | -1 | -12 | -1 | -3 | 9 | -31 | .
CCOC(=O)c1cnn(-c2ccccc2)c1-n1cccc1C(=O)C(=O)Nc1ccccc1C(F)(F)F | -7 | -4 | 14* | -28 | 2 | 21 | 3
O=C1CCCN1CCC1CCN(C2CC(=O)N(Cc3ccc(N4CCCC4=O)cc3)C2=O)CC1 (stereo not drawn) | -8 | -23 | -1 | -38 | 5 | -54 | .
COc1ccc(CC(=O)Nc2cccc(S(=O)(=O)N3CCCCCC3)c2)cc1OC | -38 | 2 | 12* | -31 | 17 | -11 | 3
Cc1ccc(CSc2nnc(-c3ccc4c(c3)OCO4)o2)cc1 | -9 | -5 | 15* | -28 | 9 | -32 | 2
N#Cc1c(Cl)nsc1NN | 0 | . | 2 | . | . | . | .
CCCCN1C(=O)/C(=C/C=C2/CC(C)(C)CN2C)SC1=S | -14 | -1 | 12* | -47 | 6 | -270 | 2
Cc1ccc(CSc2ncnc3c2cnn3-c2ccccc2)cc1 | -6 | 2 | 7 | -28 | 2 | . | .
COc1cc(-c2[nH]ncc2CN2CCN(c3cccc(C)n3)CC2)cc(OC)c1OC | -4 | . | . | . | . | . | .
SMILES | MDM2 E3 inh | Yeast life ext | RAM inhibit | BB579 growth dn | Measles CPE | Insulin prom inh | RAM 5-FOA
CO/N=C/c1ccc(Sc2ccccc2)c([N+](=O)[O-])c1 | 5 | -10 | 1 | -28 | 5 | -50 | .
Cc1occc1C(=O)NNC(=O)C1CCCC1 | -15 | . | 0 | . | . | 10 | .
S=C1NC2(CCCCC2)NN1c1ccccc1 | -9 | . | -1 | . | . | . | .
CC(=O)Nc1ccc(-c2cc(-c3ccc(NC(C)=O)cc3)nc(-c3ccc(NC(C)=O)cc3)n2)cc1 | -4 | 8 | 12* | -63 | 18 | -17 | 5
O=c1ccc(/C=C/c2ccccc2)nn1Cc1ccc(Cl)cc1Cl | -15 | 2 | 13* | -107 | 5 | . | 2
O=C(c1cccs1)n1nc(-c2ccc(Cl)cc2)nc1NCc1ccco1 | 6 | -3 | 13* | -37 | 3 | -31 | 3
Brc1ccc(Cn2c(-c3ccc(Br)o3)nc3ccccc32)o1 | -22 | 2 | 13* | -49 | 4 | -136 | 3
COc1ccc(N(CC(=O)Nc2cc([N+](=O)[O-])ccc2C)S(C)(=O)=O)cc1OC | -9 | . | . | . | . | . | .
O=C(OCC#CCSc1nnc(-c2cccc3ccccc23)o1)c1ccco1 | -7 | -17 | 17* | -44 | 3 | 31 | 2
Cc1cc(/C=C(/C#N)c2cccc(Cl)c2)c(C)n1C | -2 | -10 | 17* | -57 | 4 | -23 | 4
Nc1ccc(O)cc1C(=O)OCC(=O)C12CC3CC(CC(C3)C1)C2 | -6 | 43 | 0 | -37 | 11 | 15 | .
COc1ccc(NC(=O)Nc2ccc3oc(C)nc3c2)cc1 | -9 | . | 1 | . | . | 6 | .
O=S(=O)(NCCc1csc(-c2ccc(C(F)(F)F)cc2)n1)c1ccc2c(c1)OCCO2 | -10 | 0 | 12* | -22 | 2 | . | 2
COC(=O)Cc1ccc(N(Cc2ccccc2F)S(=O)(=O)c2ccc(C)cc2)cc1 | 3 | 10 | 20* | -11 | 15 | -50 | 3
CCCn1c(=O)c(C(=O)N/N=C/c2ccc(F)cc2)c(O)c2ccccc21 | -4 | . | . | . | . | . | .
N#CC(C#N)=C(Nc1ccc(F)cc1)SCc1cccc(Br)c1 | -39 | 5 | 14* | -73 | 9 | -12 | 3
CCNC(=O)CSc1nnc(-c2ccccc2Br)n1-c1cccc(C(F)(F)F)c1 | -14 | 0 | 12* | -14 | 22 | -19 | 16
CCOc1c(Cl)cc(C(=O)Nc2cccc(C(=O)O)c2)cc1Cl | -18 | . | 1 | . | . | . | .
CC(=O)NCCn1c(SCc2cccc([N+](=O)[O-])c2)nc2ccccc2c1=O | -2 | . | 12* | . | . | -13 | 3
Cc1ccc(Cc2nnc3n(-c4cccc(C)c4)nc(C(=O)c4ccccc4)n3c2=O)cc1 | -2 | . | 15* | -15 | 20 | -25 | 2
